Source: ChEMBL document CHEMBL2440018 (J Med Chem, 2013)
Calls of active or inactive are those of the source. The rule behind the calls is not given here.

Experiments:
[1] = system: Liver; experiment: Half life in rat liver S9 fraction at 10 uM by reversed-phase UPLC/ESI-MRM analysis; format: ADME, subcellular; conditions: s9, 10 µM
Method in brief: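 Male rat liver S9 (1.0 mg) with 0.5 mM NADPH and 10 µM compound (both final) in 50 mM potassium phosphate, pH 7.4, at 37 °C, sampled over time. Aliquots were stopped with acetonitrile containing internal standard, and the supernatant was run by UPLC/ESI-MRM. Half-lives used first-order kinetics on peak-area ratios to internal standard.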

[2] = molecular target: T1, Matrilysin (Homo sapiens) (UniProt P09237); experiment: Inhibition of human recombinant MMP-7 at 50 uM by fluorescence spectrophotometric analysis relative to control
T1 sequence (whole entry): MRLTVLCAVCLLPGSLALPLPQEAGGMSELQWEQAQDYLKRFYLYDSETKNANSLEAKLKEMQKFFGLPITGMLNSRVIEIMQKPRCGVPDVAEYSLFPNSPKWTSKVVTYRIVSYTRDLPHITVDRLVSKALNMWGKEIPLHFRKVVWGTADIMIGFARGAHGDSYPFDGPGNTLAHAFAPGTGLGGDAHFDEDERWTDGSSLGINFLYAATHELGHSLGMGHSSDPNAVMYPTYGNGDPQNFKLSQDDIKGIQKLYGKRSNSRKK

[3] = molecular target: Matrix metalloproteinase-9 (Homo sapiens, UniProt P14780); experiment: Inhibition of human recombinant MMP-9 catalytic domain using MOCAcPLGLA2pr(Dnp)AR-NH2 as substrate by fluorescence spectrophotometric analysis
[4] = molecular target: MMP-2/MMP-9 (Homo sapiens) (UniProt P08253+P14780); experiment: Selectivity ratio of Ki for human recombinant MMP-9 catalytic domain to Ki for human recombinant MMP-2
[5] = molecular target: Matrix metalloproteinase-14 (Homo sapiens, UniProt P50281); experiment: Inhibition of human recombinant MMP-14 catalytic domain using MOCAcPLGLA2pr(Dnp)AR-NH2 as substrate by fluorescence spectrophotometric analysis
[6] = molecular target: T2, Interstitial collagenase (Homo sapiens) (UniProt P03956); experiment: Inhibition of human recombinant MMP-1 catalytic domain at 50 uM by fluorescence spectrophotometric analysis relative to control
T2 sequence (whole entry): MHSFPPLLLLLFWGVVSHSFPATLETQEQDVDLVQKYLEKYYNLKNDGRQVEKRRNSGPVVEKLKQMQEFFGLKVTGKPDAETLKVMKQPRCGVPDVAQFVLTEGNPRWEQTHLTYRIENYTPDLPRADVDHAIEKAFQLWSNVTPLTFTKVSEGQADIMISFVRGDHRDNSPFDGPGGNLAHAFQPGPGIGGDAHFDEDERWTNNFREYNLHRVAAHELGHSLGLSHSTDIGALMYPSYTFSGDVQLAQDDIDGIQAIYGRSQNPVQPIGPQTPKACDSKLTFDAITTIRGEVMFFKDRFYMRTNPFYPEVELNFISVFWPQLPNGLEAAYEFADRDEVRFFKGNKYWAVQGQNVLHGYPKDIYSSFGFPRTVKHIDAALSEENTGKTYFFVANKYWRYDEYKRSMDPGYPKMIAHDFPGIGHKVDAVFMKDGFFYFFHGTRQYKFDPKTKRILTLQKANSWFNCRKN

[7] = molecular target: 72 kDa type IV collagenase (Homo sapiens, UniProt P08253); experiment: Inhibition of human recombinant MMP-2 using MOCAcPLGLA2pr(Dnp)AR-NH2 as substrate by fluorescence spectrophotometric analysis
[8] = molecular target: Stromelysin-1 (Homo sapiens) (UniProt P08254); experiment: Inhibition of human recombinant MMP-3 catalytic domain at 50 uM by fluorescence spectrophotometric analysis relative to control
[9] = molecular target: MMP-2/MMP-14 (Homo sapiens) (UniProt P50281+P08253); experiment: Selectivity ratio of Ki for human recombinant MMP-14 catalytic domain to Ki for human recombinant MMP-2
[10] = organism: Homo sapiens; experiment: Selectivity ratio of Ki for human recombinant MMP-8 catalytic domain to Ki for human recombinant MMP-2
[11] = system: Liver; experiment: Metabolic stability in rat liver S9 fraction assessed as formation of 4-(4-(thiiran-2-ylmethylsulfonyl)phenoxy)phenol after 5 mins by reversed-phase LC/MS analysis; format: ADME, subcellular; conditions: s9, 5 min
Method in brief: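 Male rat liver S9 (1.0 mg) incubated with 10 μM compound (final) and 0.5 mM NADPH (final) in 50 mM potassium phosphate, pH 7.4, 37 °C. Aliquots taken at several time points. Reactions quenched with one volume acetonitrile containing internal standard, centrifuged, supernatant run on reversed-phase UPLC/ESI-MRM. Quantified by peak area ratio to internal standard.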

Sequence of Matrix metalloproteinase-9 (P14780 whole entry, the tested form may be a part): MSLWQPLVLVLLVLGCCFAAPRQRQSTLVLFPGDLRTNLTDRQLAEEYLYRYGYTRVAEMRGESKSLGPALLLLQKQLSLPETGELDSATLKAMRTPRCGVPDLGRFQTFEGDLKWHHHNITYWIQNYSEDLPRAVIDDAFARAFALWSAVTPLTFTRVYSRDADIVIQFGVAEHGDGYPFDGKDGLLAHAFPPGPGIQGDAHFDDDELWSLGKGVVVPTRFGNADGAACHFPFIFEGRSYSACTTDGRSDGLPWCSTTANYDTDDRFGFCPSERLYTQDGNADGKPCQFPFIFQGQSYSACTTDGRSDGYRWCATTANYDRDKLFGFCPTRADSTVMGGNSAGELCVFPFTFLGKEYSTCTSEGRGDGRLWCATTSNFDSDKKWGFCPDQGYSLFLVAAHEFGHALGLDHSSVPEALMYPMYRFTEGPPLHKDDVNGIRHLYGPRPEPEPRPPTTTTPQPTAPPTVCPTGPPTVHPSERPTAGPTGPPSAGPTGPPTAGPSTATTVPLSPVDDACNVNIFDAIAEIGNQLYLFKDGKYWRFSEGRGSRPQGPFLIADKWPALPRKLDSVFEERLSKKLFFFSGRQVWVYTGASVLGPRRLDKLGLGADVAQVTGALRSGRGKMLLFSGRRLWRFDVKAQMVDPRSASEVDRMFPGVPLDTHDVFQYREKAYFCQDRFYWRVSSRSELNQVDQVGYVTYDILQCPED
Sequence of 72 kDa type IV collagenase (P08253 whole entry, the tested form may be a part): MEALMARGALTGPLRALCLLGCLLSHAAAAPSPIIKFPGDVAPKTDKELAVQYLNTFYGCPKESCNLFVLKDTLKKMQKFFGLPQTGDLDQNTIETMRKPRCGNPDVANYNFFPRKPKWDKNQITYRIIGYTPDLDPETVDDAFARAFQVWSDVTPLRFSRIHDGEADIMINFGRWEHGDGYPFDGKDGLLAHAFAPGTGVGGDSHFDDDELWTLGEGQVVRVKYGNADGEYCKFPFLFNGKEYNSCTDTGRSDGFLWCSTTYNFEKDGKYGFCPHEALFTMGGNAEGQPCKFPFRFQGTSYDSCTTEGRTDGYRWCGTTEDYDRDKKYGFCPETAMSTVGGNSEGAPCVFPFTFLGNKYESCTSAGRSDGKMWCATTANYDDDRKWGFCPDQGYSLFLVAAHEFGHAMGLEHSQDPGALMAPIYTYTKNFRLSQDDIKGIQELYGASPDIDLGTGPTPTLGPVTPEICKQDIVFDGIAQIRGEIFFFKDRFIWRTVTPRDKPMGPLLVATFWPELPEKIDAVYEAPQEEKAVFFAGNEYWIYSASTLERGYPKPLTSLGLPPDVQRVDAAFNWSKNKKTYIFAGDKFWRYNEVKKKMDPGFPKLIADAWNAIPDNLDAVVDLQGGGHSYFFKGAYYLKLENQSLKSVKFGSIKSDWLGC

| Structure (SMILES) | t1/2 [1] | inhibition [2] | Ki [3] | Ratio Ki [4] | Ki [5] | inhibition [6] | Ki [7] | inhibition [8] | Ratio Ki [9] | Ratio Ki [10] | Stability [11] |
| --- | --- | --- | --- | --- | --- | --- | --- | --- | --- | --- | --- |
| O=S(=O)(CC1CS1)c1ccc(Oc2ccc(O)cc2)cc1 (stereo not drawn) | 23.5 min |  |  |  |  |  |  |  |  |  |  |
| CCCOC(=O)Nc1ccc(Oc2ccc(S(=O)(=O)CC3CS3)cc2)cc1 (stereo not drawn) |  | inactive | 1100 nM | 2 | 2100 nM | inactive | 490 nM | 27% |  |  |  |
| CNC(=O)Nc1ccc(Oc2ccc(S(=O)(=O)CC3CS3)cc2)cc1 (stereo not drawn) |  | 8% | 9900 nM | 20 | 19000 nM | inactive | 240 nM | 21% | 20 | 20 |  |
| CC(C)OC(=O)Nc1ccc(Oc2ccc(S(=O)(=O)CC3CS3)cc2)cc1 (stereo not drawn) |  | inactive | 2700 nM | 2 | 2500 nM | inactive | 680 nM | inactive |  |  |  |
| CCCOC(=O)Oc1ccc(Oc2ccc(S(=O)(=O)CC3CS3)cc2)cc1 (stereo not drawn) |  | 10% | 1000 nM | 2 | 2800 nM | inactive | 310 nM | 29% |  |  |  |
| CCCNC(=O)Oc1ccc(Oc2ccc(S(=O)(=O)CC3CS3)cc2)cc1 (stereo not drawn) |  | 2% | 52000 nM | 20 | 27000 nM | inactive | 760 nM | 38% | 20 | 20 |  |
| CCOC(=O)Oc1ccc(Oc2ccc(S(=O)(=O)CC3CS3)cc2)cc1 (stereo not drawn) |  | 9% |  | 2 | 2700 nM | inactive | 230 nM | 39% |  |  | Unstable |
| CCOC(=O)Nc1ccc(Oc2ccc(S(=O)(=O)CC3CS3)cc2)cc1 (stereo not drawn) | 24.8 min | inactive |  |  | 1900 nM | inactive | 290 nM | 37% |  |  |  |
